The sample as a whole holds a higher share of hits than the screen did.
ROMK mod – modulators of human ROMK potassium channel | hit rate 2% among 130,000 | P48048 | Tet-inducible ROMK, thallium flux fluorescence; actives lie on both sides | B-score at 10 µM;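 active = signal ratio slope over the read window, or its plate-corrected B-score, at least 3 SD from the plate mean, either direction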;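 also: B-score of the F/F0 ratio slope over 7 to 12 s after thallium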
Biofilm kill mix – mixtures killing C. albicans biofilm; inhibition, % at 7.6 µM; C. albicans biofilm persisters + clotrimazole, fluorescence viability; primary screen in compound mixtures of four per well; AID 1242; hit rate 0.02% among 120,000;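 active = inhibition above 30.3% in the primary screen of four-compound pools, then above 30% when the compound was retested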;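 also: compounds exposed to preformed 24 h biofilms for 48 h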
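Incubation: 24 h biofilm formation, then 48 h compound exposure, 37 °C | Material: C. albicans biofilms | Buffer or medium: RPMI/MOPS medium, pH 7.0 | Measured by: 2-h Alamar Blue fluorescence, 535/590 nm excitation/emission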
ABCG2 block – blocks JC-1 efflux by human ABCG2 transporter | Q9UNQ0 | inhibition, % at 6.6 µM | AID 1325 | IgMXP3 cells, flow cytometry | hit rate 0.1% among 190,000;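 active = inhibition above 80%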
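Test system: IgMXP3 (ABCG2) plus far-red-tagged CCRF-Adr (ABCB1) cells. Reagent: JC-1 dye as substrate. Timing: 10 min exposure at 25 °C with rotation, no wash. Measured by: flow cytometric JC-1 green MFI at 530 nm. Read-out: percent efflux inhibition, scaled nicardipine 100% to DMSO 0%. Control set: nicardipine and DMSO wells.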
ABCB1 block – blocks JC-1 efflux by human ABCB1 transporter; P08183; CCRF-Adr cells, flow cytometry; inhibition, % at 6.6 µM; hit rate 0.067% among 190,000; AID 1326; in the data active = inhibition above about 40%;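 also: higher value means more JC-1 retained so stronger ABCB1 efflux block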
Target sequence (P08183 whole entry, looked up): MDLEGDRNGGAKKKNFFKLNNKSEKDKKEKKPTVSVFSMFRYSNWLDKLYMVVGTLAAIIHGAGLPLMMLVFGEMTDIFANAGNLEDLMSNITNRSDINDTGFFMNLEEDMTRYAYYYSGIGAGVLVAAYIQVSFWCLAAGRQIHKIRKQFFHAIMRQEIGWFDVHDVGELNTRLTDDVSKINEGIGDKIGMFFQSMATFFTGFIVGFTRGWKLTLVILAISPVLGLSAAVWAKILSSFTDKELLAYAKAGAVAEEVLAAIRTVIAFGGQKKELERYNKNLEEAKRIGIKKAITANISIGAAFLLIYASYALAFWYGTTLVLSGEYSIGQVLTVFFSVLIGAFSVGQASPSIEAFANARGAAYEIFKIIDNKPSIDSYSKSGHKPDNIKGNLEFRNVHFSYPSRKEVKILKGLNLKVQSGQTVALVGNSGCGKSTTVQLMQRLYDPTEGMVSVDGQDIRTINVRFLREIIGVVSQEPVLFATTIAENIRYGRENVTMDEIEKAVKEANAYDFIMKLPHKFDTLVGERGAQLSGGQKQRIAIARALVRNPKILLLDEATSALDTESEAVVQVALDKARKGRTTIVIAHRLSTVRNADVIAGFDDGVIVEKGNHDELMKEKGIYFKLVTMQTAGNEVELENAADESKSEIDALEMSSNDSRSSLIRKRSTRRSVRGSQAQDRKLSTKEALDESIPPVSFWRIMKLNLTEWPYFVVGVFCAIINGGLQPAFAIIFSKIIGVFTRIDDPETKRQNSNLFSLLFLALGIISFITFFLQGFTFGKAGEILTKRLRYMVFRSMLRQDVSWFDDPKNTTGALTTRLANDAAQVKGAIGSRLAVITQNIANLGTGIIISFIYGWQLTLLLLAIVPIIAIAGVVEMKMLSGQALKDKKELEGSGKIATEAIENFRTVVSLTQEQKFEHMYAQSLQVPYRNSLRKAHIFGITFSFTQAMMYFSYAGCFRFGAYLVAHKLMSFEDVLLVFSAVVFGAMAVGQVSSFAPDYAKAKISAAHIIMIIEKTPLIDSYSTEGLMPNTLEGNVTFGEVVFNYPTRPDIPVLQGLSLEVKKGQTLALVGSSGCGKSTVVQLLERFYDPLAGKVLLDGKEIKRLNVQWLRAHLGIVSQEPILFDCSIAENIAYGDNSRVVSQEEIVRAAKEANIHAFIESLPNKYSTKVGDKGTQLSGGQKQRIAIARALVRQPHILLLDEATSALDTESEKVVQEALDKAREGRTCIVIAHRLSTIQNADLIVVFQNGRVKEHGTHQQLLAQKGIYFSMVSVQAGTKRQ
TRPML3 ag – activates the human TRPML3 channel; HEK293 TRPML3-YFP, Fluo-8 calcium fluorescence; 100% = the carbachol control signal; hit rate 0.29% among 220,000; AID 1448; activation, % at 3 µM; Q8TDD5;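 active = activation above its plate's cutoff, the mean activation of the plate's test wells plus 3 SD, cut at about 12% in these data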
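Test system: HEK293 cells stably carrying human TRPML3-YFP; Doses: single dose, 3 µM final nominal compound, 0.3% DMSO final; Schedule: dye loading 1 h 37 °C then 30 min ambient, 125 s read; Technique: Fluo-8 calcium fluorescence; Benchmarks: high control carbachol 87 µM, low control DMSO.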
TRPN1 ag – activates the zebrafish TRPN1 channel. HEK293 zebrafish TRPN1-YFP, Fluo-8 calcium fluorescence; 100% = response to 87 µM carbachol. activation, % at 3 µM. hit rate 0.18% among 220,000;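 active = activation above its plate's cutoff, the mean activation of test wells on that plate plus 3 SD, cut at about 19% in these data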
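System: zebrafish TRPN1-YFP in HEK293 cells / Dosing: 3 µM single point / Timing: dye loading 1 h at 37 °C, then 30 min room temperature / Signal: Fluo-8 calcium fluorescence, excitation 470-495 nm, emission 515-575 nm / Read-out basis: percent activation from peak over basal fluorescence ratio, control-normalized / Control set: high carbachol 87 µM, low DMSO alone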
ABCB1 single pt – inhibits human ABCB1 efflux, confirmed at single point. CCRF-Adr cells, JC-1 efflux, flow cytometry. shares compounds with ABCG2 block. inhibition, % at 6.6 µM. hit rate 7% among 270. AID 1451;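 active = inhibition of pump activity above 50%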
ABCG2 confirm – inhibits human ABCG2 efflux, confirmed at single point; IgMXP3 cells, JC-1 efflux, flow cytometry; AID 1453; hit rate 6% among 270; inhibition, % at 6.6 µM; shares compounds with ABCG2 block;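 active = inhibition above 50%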
IgMXP3 autofluor – compound fluoresces at 488/530 nm in IgMXP3 cells; fluorescence at 6.6 µM; AID 1480; hit rate 30% among 270; shares compounds with ABCG2 block; compound autofluorescence 488/530 nm, flow; hits give high values;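 active = fluorescence in ABCG2-expressing cells above the plate's control-well mean plus 3 SD, cut at about 15 in these data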
CCRF-Adr fluor – counter-screen for ABCB1 inhibitors: compound fluorescence in CCRF-Adr cells; fluorescence at 6.6 µM; AID 1483; shares compounds with ABCG2 block; hit rate 30% among 270; compound autofluorescence 488/530 nm, flow cytometry; hits give high values;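 active = fluorescence beyond the plate control mean plus 3 SD, with a fluorescence-to-maximum score over 2, cut at about 25 in these data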
TRPN1 counter – activates zebrafish TRPN1, counter-screen for TRPML3 agonists. shares compounds with TRPML3 ag. HEK293 zebrafish TRPN1-YFP, Fluo-8 calcium fluorescence; scaled: carbachol wells 100%, DMSO wells 0%. activation, % at 3 µM. hit rate 10% among 310;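 active = mean activation over replicates above a set limit taken from the earlier TRPN1 channel primary screen, cut at about 19% in these data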
TRPML3 ag conf – human TRPML3 agonism, confirmation | shares compounds with TRPML3 ag | HEK293 TRPML3-YFP, Fluo-8 calcium fluorescence; 100% set by carbachol, 0% by DMSO | activation, % at 3 µM | hit rate 80% among 310 | AID 1526;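 active = activation above a set limit derived from the earlier primary screen, cut at about 12% in these data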
Each line names hits and unclear results; the compound was inactive in the other large screens (follow-up assays come after a bar, where shown).

CCN(CC)c1ccc(/C=C/[N+](=O)[O-])cc1	TRPML3 ag 36, TRPN1 ag 47 (no result: ROMK mod)
CC(=NCCN1CCCCC1)c1c(O)n(-c2ccccc2)c(=O)[nH]c1=O	none (no result: ROMK mod, ABCG2 block, ABCB1 block)
COc1ccc(-n2c(O)c(/C=C/C=Nc3ccccc3)c(=O)[nH]c2=O)cc1	TRPML3 ag 27, TRPN1 ag 43 (no result: ROMK mod)
CCN(CC)c1ccc(CC2C(=O)N(C)C(=O)N(C)C2=O)cc1	none (no result: ROMK mod)
C=CCN1C(=O)/C(=C/c2ccc(N3CCOCC3)o2)C(=O)NC1=S	none (no result: ROMK mod)
Cc1cc(C)n(-c2ccc(NN=C(C#N)C#N)cc2)n1	TRPML3 ag 18, TRPN1 ag 32 (no result: ROMK mod, ABCG2 block, ABCB1 block)
O=C(CCCN1CCC2(CC1)C(=O)NCN2c1ccccc1)c1ccc(F)cc1	TRPML3 ag 50, TRPN1 ag 53 (no result: ROMK mod)
CCOC(=O)C(O)(c1ccc(NC(=S)NC(=O)c2ccc(Cl)cc2Cl)c(C)c1)C(F)(F)F (stereo unspecified)	TRPML3 ag 12, TRPN1 ag 22 (no result: ROMK mod)
Cc1cc(C=O)c(C)n1C1CC1	none
CC(=O)O[C@@H]1[C@H]2CC[C@@H]3[C@]1(C[C@@H](OC(C)=O)[C@@]1(O)C([C@@H]4O[C@@H]4C1(C)C)[C@]3(C)O)C[C@@]2(C)O (stereo partly specified)	none
CC(C)(C#CCCCCC#CC(C)(C)[N+](C)(C)C)[N+](C)(C)C	none (no result: ABCG2 block, ABCB1 block)
CCOC(=O)c1nc2ccccc2c(=O)n1-c1cccc(C)c1	ROMK mod 1.1 (no result: Biofilm kill mix)
CC1CCCN(c2ccc(C(=O)N3CCC4(CC3)OCCO4)cc2[N+](=O)[O-])C1 (stereo unspecified)	none
O=C1NC(=O)N(c2ccccc2F)C(=O)/C1=C/c1ccc(Sc2nc3ccccc3[nH]2)o1	TRPML3 ag 46, TRPN1 ag 43 (no result: ROMK mod)
CC(=O)OC1N=C(c2ccccc2)c2cc(Br)ccc2N(C)C1=O (stereo unspecified)	none (no result: ROMK mod, Biofilm kill mix)
CP(=O)(Nc1ccc(Cl)cc1)c1nc2c(s1)CCCC2 (stereo unspecified)	none (no result: ROMK mod, ABCG2 block, ABCB1 block)
CC(C)=CCC12CN3CCN(CC(C3)C1=O)C2	ABCG2 block 107 (no result: ROMK mod, Biofilm kill mix) | ABCB1 single pt inactive | ABCG2 confirm inactive | IgMXP3 autofluor inactive | CCRF-Adr fluor inactive
O=C1NC(=O)N(c2cccc(Cl)c2)C(=O)/C1=C\c1ccc(Sc2nc3ccccc3[nH]2)o1	TRPML3 ag 14, TRPN1 ag 20
CC(C)Oc1ccc(CC2(CCc3ccncc3)C(=O)NC(=O)NC2=O)cc1	none (no result: ROMK mod, ABCG2 block, ABCB1 block)
C/C(=N\NC(=S)Nc1ccccc1)c1c(O)n(C)c(=O)n(C)c1=O	none
O=C(O)[C@H]1NC[C@H]2C[C@H]21	none
O=C1NC(=O)N(c2ccc(Cl)cc2)C(=O)/C1=C/c1coc2ccc(O)cc2c1=O	ROMK mod -8 (no result: ABCG2 block, ABCB1 block)
CN1C(=O)C(=Cc2ccc(N3CCCCC3)o2)C(=O)N(C)C1=S	ROMK mod -4.9 (no result: Biofilm kill mix)
CCCC1(CCC)C(=O)NC(=Nc2ccccc2)NC1=O	none (no result: ROMK mod, Biofilm kill mix)
N#CC(C#N)=NNc1ccc(-n2ccc(C(F)(F)F)n2)cc1	TRPML3 ag 23, TRPN1 ag 27 (no result: ABCG2 block, ABCB1 block)
CCn1c(O)c(/C=N/N2CCOCC2)c(=O)n(CC)c1=S	none (no result: ROMK mod)
CC(C)[C@H]1C(=O)O[C@H](C(C)C)C(=O)N(C)[C@@H](C(C)C)C(=O)O[C@H](C(C)C)C(=O)N(C)[C@@H](C(C)C)C(=O)O[C@H](C(C)C)C(=O)N1C	TRPML3 ag 20, TRPN1 ag 36 (no result: ROMK mod)
CCOc1nc(NC(C)C)nc(N2CC3CC(C2)c2cccc(=O)n2C3)n1 (stereo unspecified)	none
C[C@H]1OC[C@@H](C[N+](C)(C)C)O1	TRPML3 ag 99, TRPN1 ag 71 (no result: ROMK mod)
CCN1/C(=C\C=C\C2=[N+](CC)c3ccccc3C2(C)C)C(C)(C)c2ccccc21	TRPML3 ag 158, TRPN1 ag 317 (no result: ROMK mod, Biofilm kill mix)
O=C1NC(=O)N(c2ccc3c(c2)OCO3)C(=O)/C1=C/c1ccc(N2CCCCC2)o1	ROMK mod -3.6 (no result: Biofilm kill mix)
CC(=O)OC(C)(C)/C=C/C(=O)[C@](C)(O)[C@H]1[C@H](O)C[C@@]2(C)[C@@H]3CC=C4[C@H](C[C@H](O)C(=O)C4(C)C)[C@]3(C)C(=O)C[C@]12C	ROMK mod 4.7
O=C1NC(=O)N(c2ccc3c(c2)OCO3)C(=O)/C1=C\c1ccc(-c2ccccc2C(=O)O)o1	none (no result: ROMK mod, ABCG2 block, ABCB1 block)
Cc1nn(Cc2ccccc2)c(C)c1C(=O)OCC(=O)Nc1cccc(S(N)(=O)=O)c1	none
CC(=O)CC(c1ccccc1[N+](=O)[O-])c1c(O)c2ccccc2oc1=O (stereo unspecified)	none (no result: ROMK mod, ABCG2 block, ABCB1 block)
CCCCCSc1cc(OC)c(CCNC)cc1OC	ROMK mod -3.6 (no result: Biofilm kill mix)
CCOC(=O)c1c(N)n(Cc2ccco2)c2nc3ccccc3nc12	TRPML3 ag 15 (no result: ROMK mod, Biofilm kill mix) | TRPN1 counter inactive | TRPML3 ag conf inactive
CCOC(=O)C1CCCN(c2ccc([N+](=O)[O-])c3nonc23)C1 (stereo unspecified)	TRPML3 ag 113, TRPN1 ag 291 (no result: ROMK mod)
CC(C)OP(=O)(OC(C)C)C(O)c1ccccc1F (stereo unspecified)	none (no result: ROMK mod)
O=C1NC(=S)N(c2ccccc2)C(=O)C1C(c1ccncc1)C1C(=O)NC(=S)N(c2ccccc2)C1=O (stereo unspecified)	none

High-throughput results from PubChem.
